PglD inh: inhibitors of Campylobacter jejuni PglD acetyltransferase; purified PglD enzyme, DTNB colorimetric CoA detection; inhibition, % at 12.5 µM; actives 0.098% (n = 360,000); AID 602405; in the data active = inhibition above about 16%, passing the limit was not always enough; inconclusive = no clear call, values can overlap the other calls
FGF22 binding: FGF22 (human) thermal shift binding; Q9HCT0; recombinant FGF22 thermal shift, SYPRO orange fluorescence; percent of sucrose octasulfate shift, DMSO zero; activity (Tm shift, normalised), % at 9.99 µM; actives 1.5% (n = 340,000); AID 651658;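 active = mean Tm shift, scaled 0 neutral to 100 positive control, at about 1.3% or above, every replicate too, limit read from the data; inconclusive = no clear call, values can overlap the other calls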
Target sequence (Q9HCT0 whole entry, looked up): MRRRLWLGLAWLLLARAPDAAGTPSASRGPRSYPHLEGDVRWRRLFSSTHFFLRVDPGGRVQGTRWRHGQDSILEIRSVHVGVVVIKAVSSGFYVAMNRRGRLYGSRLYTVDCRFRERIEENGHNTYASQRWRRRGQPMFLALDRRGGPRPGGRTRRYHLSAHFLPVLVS
DENV2 CPE: DENV2-induced cell death inhibition | DENV2-infected cells, cytopathic effect rescue, plate reader | CPE inhibition, % at 9.99 µM | actives 1.7% (n = 350,000) | AID 651640; in the data active = CPE inhibition above about 20%, passing the limit was not always enough; inconclusive = no clear call, values can overlap the other calls; tested in BHK-21 cells;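 also: 0% = median of neutral control wells and 100% = median of positive control wells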
E-sel inducer: induces E-selectin expression in human endothelial cells. activation, % at 7.58 µM. actives 0.37% (n = 260,000). HUVEC E-selectin immunofluorescence imaging; normalized: neutral wells 0, TNF-alpha wells 100;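 active = mean E-selectin-positive cell signal at least 10% of the positive control, reached in at least 60% of replicates, without over 20% cell loss; inconclusive = no rule given, readout overlaps actives, possibly toxicity-flagged; inactive = the rest, including those meeting only one limit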
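Assay system: HUVEC primary endothelial cells. Input: 3,000 HUVEC seeded per well. Doses: one compound dose added by pin transfer. Read-out basis: % PE-positive cells. Benchmarks: TNF-alpha high, DMSO low. Detection: immunofluorescence imaging. Buffer or medium: EGM-2, gelatin.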
XiGFP reactiv: reactivates the inactive X chromosome in mouse fibroblasts. actives 0.055% (n = 360,000). AID 743238. XiGFP mouse fibroblasts, % GFP-positive cells imaging, 3 d; cells co-treated with 5-aza-dC sensitizer; scaled so ellipticine positive control = 100%. activation, % at 7.58 µM;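 active = mean normalized replicate activation at least 10% and every replicate at or above 10%; inconclusive = only one of the two criteria met; inactive = mean below 10% and not all replicates reach 10%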;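 also: 0% = median of on-plate neutral control wells and 100% = ellipticine 6 µM median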
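assay system = SV40-immortalized XiGFP fibroblast cells, line 68-5-11 | buffer or medium = DMEM plus 5-aza-dC sensitizer | doses = single-point pinned compound dosing | times = 3-day compound exposure, then 15 min fixation at room temperature | benchmarks = positive control ellipticine, 6 µM final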
C2C12 statin: protects C2C12 myotubes from simvastatin toxicity | ATP luminescence, 48 h; scaled: DMSO 0, geranylgeraniol control 100 | rescue of ATP level, % at 7.49 µM | actives 0.78% (n = 330,000);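 active = mean ATP rescue above about 67%, or every replicate alone reaching that limit, limit read from the data, passing the limit was not always enough; inconclusive = no clear call, values can overlap the other calls; inactive = mean under the limit and some replicate under it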;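 also: myotubes were challenged with 10 µM simvastatin during compound exposure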
* = called active by the depositor; ? = inconclusive; · = no result given; ! = not confirmed by another sample. Compounds with a hit are over-represented: about 3.3% of the library has one in this group of screens.

SMILES | PglD inh | FGF22 binding | DENV2 CPE | E-sel inducer | XiGFP reactiv | C2C12 statin
COc1ccccc1-c1cnc2c(c1)C(=O)N([C@@H](C)CO)C[C@@H](C)[C@@H](CN(C)Cc1cccnc1)O2 | 10 | 0 | -10 | 0 | 1 | 11
C/C=C(\C)C(=O)Nc1cccc(C2=NOC3(C2)C[C@@H](C(N)=O)N(C(=O)c2ccccc2C(=O)c2ccccc2)C3)c1 (some centres not stated) | 2 | 0 | 23* | 0 | 0 | 10
CN(c1ccccc1)S(=O)(=O)c1cccc(NC(=O)CSc2nccc(=O)[nH]2)c1 | -5 | 43* | 9 | 0 | 0 | 4
Cc1ccc(OCc2nnc(SCC(=O)c3ccccc3)n2Cc2ccco2)cc1 | 0 | · | · | · | · | 77*
COc1ccc(NC(=O)N[C@@H]2CC[C@H](CC(=O)NC3CCC3)O[C@@H]2CO)cc1 | 5 | 0 | -1 | 1 | 0 | -1
COc1cccc(C2c3c(oc4ccccc4c3=O)C(=O)N2CCCN2CCOCC2)c1OC (configuration not stated) | 3 | 0 | -5 | 46* | · | ·
O=C(N[C@@H]1CC[C@H](CCNS(=O)(=O)Cc2ccccc2)O[C@H]1CO)c1ccc2c(c1)OCO2 | 1 | 0 | 10 | 0 | 0 | 7
CCOC(=O)c1c(NC(=O)COC(=O)c2nc(Cl)ccc2Cl)sc2c1CCC2 | · | 0 | 6 | 137* | 1 | ·
C[C@@H]1CN([C@H](C)CO)C(=O)Cc2cc(NC(=O)Nc3ccc(F)cc3)ccc2O[C@H]1CN(C)Cc1ccc(-c2ccccc2)cc1 | 11 | 0 | -1 | 0 | 0 | 48
Cc1ccc2c(c1)-n1c(nc3ccc(C)cc3c1=O)C(Cc1ccc(O)cc1)NC2=O (configuration not stated) | · | 0 | 33* | 0 | 0 | ·
CC(C)NC(=O)N1CCCCN2[C@H](CO)[C@H](c3ccc(C#CC4CC4)cc3)[C@H]2C1 | 2 | 0 | 66* | 0 | 0 | -3
CCOC(=O)N1CCN(c2ccccc2O)CC1 | 0 | · | · | · | · | 124*
CC(=O)N[C@@H]1CC[C@H](CC(=O)NCC2CCCCC2)O[C@@H]1CO | -3 | -1 | 5 | 0 | 0 | 0
Cc1noc(C)c1NC(=O)Nc1ccc2c(c1)C(=O)N([C@@H](C)CO)C[C@@H](C)[C@H](CN(C)C(=O)Nc1ccccc1)O2 | · | · | · | 0 | 0 | ·
CCCNC(=O)N1CC2(C1)[C@H](c1ccccc1)[C@H](CO)N2CC1CC1 | · | · | 1 | 0 | 0 | ·
CCCNC(=O)N[C@H]1CC[C@@H](CCn2cc(-c3cccc(F)c3)nn2)O[C@@H]1CO | -3 | 0 | -2 | 0 | 0 | -12
C[C@H]1CCCCO[C@H](CN(C)Cc2ccc3c(c2)OCO3)[C@@H](C)CN([C@@H](C)CO)C(=O)c2cc(NS(=O)(=O)c3cccs3)ccc2O1 | -3 | 0 | 41*! | 0 | 0 | ·
COc1cccc(CN2CCC3(CC2)CN(C(=O)C2CC2)[C@H](CO)c2c3c3ccc(OC)cc3n2C)c1 | · | 0 | -6 | 2 | 0 | ·
O=C1N[C@H](c2ccccc2)COCc2cnnn2CC[C@H]1Cc1ccc(-c2ccccc2)cc1 | · | · | · | · | 0 | ·
O=[N+]([O-])c1cccc2c(S(=O)(=O)N3CCOCC3)cccc12 | 5 | 0 | 15 | 0 | 0 | 2
O=C(O)C1CCN(c2nc(-c3ccccc3)c3cc(Br)ccc3n2)CC1 | -1 | 0 | 1 | 34* | 0 | 15
CC1CCCC(C)N1C(=O)CSc1nc(N)cc(N)n1 (configuration not stated) | · | 0 | 3 | 0 | 0 | 2
C[C@H](CO)N1C[C@H](C)[C@H](CN(C)Cc2ccc(-c3ccccc3)cc2)Oc2ncc(C#C[C@@H](C)O)cc2C1=O | -4 | 0 | -5 | 2 | 0 | -26
CC1(C(=O)NCc2ccccc2)CN(S(C)(=O)=O)CC(=O)N1CCc1ccccc1F (configuration not stated) | · | 0 | 74* | 0 | 0 | ·
CCOc1ccc(NC(=O)Nc2cnccn2)cc1 | · | 43* | -7 | 0 | 0 | ·
C[C@@H]1CN([C@@H](C)CO)C(=O)Cc2cc(NC(=O)Nc3ccc(C(F)(F)F)cc3)ccc2O[C@@H]1CN(C)S(C)(=O)=O | 1 | 0 | 2 | · | -1 | -86
